Assay results gathered from unrelated publications.
Compare with care: the assays were run in different laboratories.
Effect on: cell growth or viability

CC(C)(C)C1=CC(=NNC(=O)C2CCCCC2)C=C(C(C)(C)C)C1=O — IC50 (human Fibroblast; resazurin; 24 h): > 100 µM
Cc1cc(O)c2c(c1)C(=O)c1cccc(O)c1C2=O — IC50 (HK-2; MTT; 24 h): > 500 µM
CC(C)C[C@H](NC(=O)[C@H](Cc1ccccc1)NC(=O)c1cnccn1)B(O)O — IC50 (A2058; ATP luminescence): 0.013 µM
CCCCCCNC(=O)n1cc(F)c(=O)[nH]c1=O — IC50 (C6; MTT; 72 h): 7 µM
COc1ccc(Oc2ccccc2NC(=O)CNC(=O)c2cccc3ccccc23)cc1 — IC50 (SK-N-DZ): 0.271 µM
COC(=O)CN=c1scc(-c2ccccc2)n1-c1ccccc1[N+](=O)[O-] — IC50 (Panc 02.03; MTT; 72 h): > 100 µM
Nc1nc(Nc2ccccc2)nc2c1ncn2[C@@H]1O[C@H](CO)[C@@H](O)[C@H]1O — IC50 (HN-6; 72 h): > 20 µM
COc1cc(Nc2nccc(-c3cnn4nc(OC)ccc34)n2)cc(C(F)(F)F)c1 — IC50 (RERF-LC-Ad2; ATP luminescence): 0.36 µM
COc1cccc2c1C(=O)c1c(O)c3c(c(O)c1C2=O)C[C@@](O)(C(=O)CO)C[C@@H]3O[C@H]1C[C@H](N)[C@H](O)[C@H](C)O1 — IC50 (SGC-7901; MTT; 48 h): 0.13 µM
C(=C\c1c[nH]c2ccccc12)/c1ccc2ccccc2n1 — IC50 (MDA-MB-468; MTT): 11 µM
CN(C)CC[C@@H](c1ccc(Cl)cc1)c1ccccn1 — IC50 (HN-6; 72 h): > 20 µM
CC(C)=CCC[C@](C)(O)[C@H]1CC[C@]2(C)[C@@H]1[C@H](O)C[C@@H]1[C@@]3(C)CC[C@H](O[C@@H]4O[C@H](CO)[C@@H](O)[C@H](O)[C@H]4O[C@@H]4O[C@H](CO)[C@@H](O)[C@H](O)[C@H]4O)C(C)(C)[C@@H]3CC[C@]12C — IC50 (BEAS-2B; MTT; 72 h): > 100 µM
CCCCc1ccc2[nH]c(NC(=O)OC)nc2c1 — IC50 (HN-6; 72 h): 0.126 µM
O=C1c2cccc(O)c2C(=O)c2c(O)cc(CO)cc21 — IC50 (HK-2; MTT; 24 h): > 500 µM
Cn1cc(C(=O)C(=O)NCCc2c[nH]c3ccccc23)c2ccccc21 — IC50 (C4-2; MTT): > 100 µM
COc1cc2nc(N3CCN(C(=O)c4ccco4)[C@H]4CCCC[C@H]43)nc(N)c2cc1OC (racemic) — IC50 (HN-6; 72 h): 15.6 µM
COc1cccc2c1C(=O)c1c(O)c3c(c(O)c1C2=O)C[C@@](O)(C(=O)CO)C[C@@H]3O[C@H]1C[C@H](N)[C@H](O)[C@H](C)O1 — IC50 (A2058; WST-1; 72 h): 0.04 µM
O=C(O)c1cc(O)c2c(c1)C(=O)c1cccc(O[C@@H]3O[C@H](CO)[C@@H](O)[C@H](O)[C@H]3O)c1C2=O — IC50 (HK-2; MTT; 24 h): > 500 µM
O=C(O)CCCc1ccccc1 — IC50 (BCPAP; MTT; 72 h): > 50 µM
O=C(NCCc1c[nH]c2ccccc12)C(=O)c1c[nH]c2ccc(F)cc12 — IC50 (C4-2; MTT): > 100 µM
Nc1ccc(Cl)c[n+]1[Pt-2]([Cl])([Cl])[n+]1cc(Cl)ccc1N — IC50 (BEAS-2B; MTT; 24 h): 10.3 µM
CCN1CCN(c2ccc(Nc3cc(N(C)C(=O)Nc4c(Cl)c(OC)cc(OC)c4Cl)ncn3)cc2)CC1 — IC50 (RT-112; ATP luminescence; 96 h): 0.0117 µM
Nc1c2c(nc3ccccc13)CCCC2O (centres unmarked) — IC50 (HN-6; 72 h): > 20 µM
CCN1C(=O)N(c2c(F)c(OC)cc(OC)c2F)Cc2cnc3[nH]c(CN4CCOCC4)cc3c21 — IC50 (KATO III; ATP luminescence; 96 h): 0.00148 µM
Clc1ccc(N2CCN(Cc3c[nH]c4ncccc34)CC2)cc1 — IC50 (HN-6; 72 h): > 20 µM
CC1(C)CC[C@]2(C(=O)O)CC[C@]3(C)C(=CC[C@@H]4[C@@]5(C)CC[C@H](O)C(C)(C)[C@@H]5CC[C@]43C)[C@@H]2C1 — IC50 (SGC-7901; MTT; 48 h): 52.7 µM
Nc1ccn([C@@H]2O[C@H](CO)[C@@H](O)C2(F)F)c(=O)n1 — IC50 (Panc 02.03; MTT; 72 h): 0.38 µM
O=C1NC(=NCc2cccs2)S/C1=C\c1ccc2ncccc2c1 — IC50 (LOX IMVI): 4.4 µM
Cc1ccc(C(=O)Nc2ccc(Oc3cc4cnn(C)c4cc3-c3cn[nH]c3)c(F)c2)c(=O)n1-c1ccc(F)cc1 — IC50 (KATO III; ATP luminescence): 0.354 µM
CCN(CC)CCNC(=O)COc1ccc(OC)cc1 — IC50 (HN-6; 72 h): > 20 µM
COc1nc(OCc2cccc(-c3ccccc3)c2C)ccc1CNCCNC(C)=O — IC50 (HK-2; MTT): 1.9 µM
CN1CCN(c2ccc3nc(-c4c(N)c5c(F)cccc5[nH]c4=O)[nH]c3c2)CC1 — IC50 (RT-112; MTT; 5 days): 0.2 µM
C=C(C)C(=O)Nc1ccc(-c2c(-c3ccc(Oc4nccc(C)n4)c(F)c3)c3c(N)ncnc3n2C)cc1 — IC50 (RT-112; ATP luminescence; 96 h): 0.212 µM
CS(=O)(=Nc1ccc(Br)cc1)c1c[nH]c2ccccc12 (centres unmarked) — IC50 (C4-2; MTT; 48 h): > 40 µM
O=C(CNC(=O)c1cccc2ccccc12)Nc1ccccc1Oc1ccccc1 — IC50 (SK-N-DZ): 0.237 µM
O=C1Nc2ccc(Cl)cc2[C@@](C#CC2CC2)(C(F)(F)F)O1 — IC50 (HN-6; 72 h): 18.7 µM
CC(C)(C)C1=CC(=NNC(=O)c2cccnc2)C=C(C(C)(C)C)C1=O — IC50 (human Fibroblast; resazurin; 24 h): > 100 µM
COc1cccc(Oc2ccccc2NC(=O)CNC(=O)c2cccc3ccccc23)c1 — IC50 (SK-N-DZ): 0.288 µM
